The list is not random: actives were taken first. Their share in the collection is about 1.7%.
V-ATPase pHluor: regulators of yeast V-ATPase proton transport; S. cerevisiae, pHLuorin cytosolic pH fluorescence; response, % at 10 µM; AID 504577; hit rate 0.37% among 350,000; in the data active = response mostly above about 7.3%, no sharp cut-off; inactive = mostly below about 5.4%; note: actives read high
Vif imaging: blocks HIV Vif function; HEK293T cells, Vif self-association by quenched fluorescence, imaging, 24 h; AID 602346; hit rate 0.35% among 340,000; inhibition, % at 7.49 µM; in the data active = inhibition above about 50%, passing the limit was not always enough; inconclusive = no clear call, values can overlap the other calls; inactive = below about 31%
NTR1 agonist: NTR1 (human) agonism | P30989 | NTR1-U2OS beta-arrestin-GFP spot imaging, agonist mode | activation, % at 20 µM | hit rate 0.17% among 330,000 | AID 493036;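 active = activation at or above 40% of the spot to cytoplasm intensity ratio, with at least 20 cells analyzed; inconclusive = wells under 20 cells, flagged as cytotoxic or low count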
Target sequence (P30989 whole entry, looked up): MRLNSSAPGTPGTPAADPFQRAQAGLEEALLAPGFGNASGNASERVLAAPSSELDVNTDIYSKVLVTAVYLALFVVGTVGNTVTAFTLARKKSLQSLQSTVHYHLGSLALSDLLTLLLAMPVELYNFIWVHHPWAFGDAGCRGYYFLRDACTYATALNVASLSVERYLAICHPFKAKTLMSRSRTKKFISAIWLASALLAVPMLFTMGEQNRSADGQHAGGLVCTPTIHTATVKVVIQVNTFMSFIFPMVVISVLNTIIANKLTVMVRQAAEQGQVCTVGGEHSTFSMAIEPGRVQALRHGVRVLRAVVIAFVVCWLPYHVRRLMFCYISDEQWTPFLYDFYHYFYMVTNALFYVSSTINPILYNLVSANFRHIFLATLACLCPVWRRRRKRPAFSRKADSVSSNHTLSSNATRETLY
CaV13 ICDI inh: Primary screen for inhibitors of IQ motif and Ca2+-dependent inactivation inhibitor domain binding in CACNA1D, Förster resonance energy transfer in living cells, … | HEK cells, CFP/YFP FRET ICDI-IQ, plate reader, 10 min; percent FRET-ratio fall versus neutral wells | AID 743397 | hit rate 0.098% among 340,000 | inhibition, % at 12.3 µM;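 active = mean replicate inhibition of at least 30% and at least 1% of replicates passing that level; inconclusive = only one of the two criteria is met; inactive = neither criterion is met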
SR-BI DiI inh: mouse SR-BI HDL lipid transfer inhibition. ldlA[mSR-BI] CHO cells, DiI-HDL uptake fluorescence, 3 h. inhibition, % at 12.5 µM. hit rate 0.96% among 320,000. AID 488896;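 active = mean replicate inhibition of at least 70% and a set share of replicates each scoring 70 or more; inconclusive = meets just one of the two criteria; inactive = fails both criteria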
SR-BI uptake up: enhances SR-BI lipid uptake from DiI-HDL. CHO ldlA[mSR-BI] cells, DiI-HDL uptake fluorescence, 3 h; 100 = double the neutral-control signal. activation, % at 12.5 µM. hit rate 0.096% among 320,000;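 active = mean replicate activation of at least 60% and every replicate at or above 60%; inconclusive = mean or all-replicate condition met, but not both; inactive = mean below 60% and not all replicates reaching 60%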
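System: CHO ldlA[mSR-BI] cells / Medium: HEPES-buffered (25 mM, pH 7.4) F12 plus 0.5% BSA / Probe or stimulus: labelled HDL, 10 µg/mL / Doses: single compound concentration, delivered by pin transfer / Schedule: 3 h, 37 °C / Measured by: DiI fluorescence, bottom read / Measure: cell-associated DiI fluorescence as measure of HDL uptake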
DiI quench: DiI fluorescence quenching in cell-free counter-screen; AID 540326; AC50, µM (titrated, usually from 35 µM); cell-free DiI-HDL fluorescence quenching, 30 min; shares compounds with SR-BI DiI inh; hit rate 20% among 470;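 active = quenching, a falling signal, with AC50 below a set limit tied to the top valid dose, actives reach about 32 µM in these data; inconclusive = no clear call, values can overlap the other calls; inactive = rising signal, and the rest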
NTR1 ag confirm: NTR1 (human) agonism, confirmed | shares compounds with NTR1 agonist | NTR1-U2OS beta-arrestin-GFP translocation imaging | activation, % at 20 µM | hit rate 38% among 480 | AID 504550;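 active = mean activation at 20 µM of at least 40%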
V-ATPase pH SP: modulates yeast V-ATPase proton transport. S. cerevisiae pHLuorin cytosolic pH. shares compounds with V-ATPase pHluor. hit rate 2% among 980. response, % at 10 µM; in the data active = response above about 24%
Hits are given with their value; – = inactive; ? = inconclusive; · = not tested or not shown.

SMILES	V-ATPase pHluor	Vif imaging	NTR1 agonist	CaV13 ICDI inh	SR-BI DiI inh	SR-BI uptake up	NTR1 ag confirm	others
N#Cc1sc2nc(C3CC3)cc(-c3ccc(Cl)cc3)c2c1N	–	–	–	–	?	–	·	DiI quench=–
COC(=O)c1c(NC(=O)Cc2ccccc2)sc(C)c1C	–	–	–	–	–	–	·
O=C(Cn1cnc2ccccc21)N/N=C/C(Br)=C/c1ccccc1	–	–	–	–	–	–	·
O=C(O)CCN1C(=O)C2C3CC(C2C1=O)C1C(c2ccccc2)c2sc(=O)[nH]c2SC31 (stereo not given)	–	–	–	–	–	–	·
COc1ccc(-c2csc(N3CCN(c4cc(C)nc5ccccc45)CC3)n2)cc1OC	–	–	43.9	–	–	–	41.5
COC(=O)CC#C[C@H](C)[C@@H](NS(=O)(=O)c1ccc([N+](=O)[O-])cc1)C(C)(C)C	·	·	·	–	·	·	·
O=C(c1ccc(Cl)cc1)C(CN1CCCCC1)c1ccccc1 (stereo not given)	–	–	49.5	–	–	–	60.1
COc1ccc(-c2oc3ccc(N4CCOCC4)cc3c2/C=C/c2ccc(OC)c(OC)c2)cc1	–	–	–	–	–	–	·
Cc1cccc(N2CCN(C(=O)Cn3cccc3C(=O)c3ccccc3)CC2)c1C	–	–	–	–	73	–	·	DiI quench=–
Cc1ccc(NC(=O)NNC(=O)c2ccc3c(c2)NC(=O)C(C)(C)O3)cc1	–	–	–	–	–	–	·
CN(C)S(=O)(=O)c1cc(NC(=O)CNCc2ccc(F)cc2)ccc1Cl	–	–	–	–	–	–	·
O=C(NCc1ccccc1)c1ccc(S(=O)(=O)N2CCCc3ccccc32)cc1	–	–	–	–	–	–	·
Cc1ccc(NS(=O)(=O)c2ccc(C(=O)NNC(=O)c3ccccc3O)cc2)cc1	–	–	–	–	120	–	·	DiI quench=0.46µM
COc1ccc(C=C2C=C(C(C)(C)C)C(=O)C(C(C)(C)C)=C2)cc1OC	–	–	40.6	–	–	–	–
COc1cccc(NC(=S)N2CCn3c(nc4ccccc43)C2)c1	–	–	–	–	–	–	·
CCN(CC(=O)Nc1c(F)cccc1F)C(=O)c1cccn1C	–	–	·	–	·	·	·
CCc1cc(-c2n[nH]c(C)c2Oc2ccc(C(C)C)cc2)c(O)cc1O	–	–	64	–	–	–	–
OC(Cn1cncn1)(c1ccccc1)c1ccccc1	–	·	55.1	–	–	–	–
O=C(Nc1ccc(Cl)cc1)/C(=C/c1cccc(O)c1)c1nc2ccccc2s1	–	–	49.2	–	–	–	56.5
COc1cc(/C=N/n2c(-c3ccccc3)n[nH]c2=S)ccc1O	–	–	–	–	·	·	·
CCCCCOC(=O)C1=C(C)Nc2nnnn2C1c1ccccc1Cl (stereo not given)	–	–	57.8	·	–	–	–
COc1ccc(OC)c(CCNC(=O)CN2C(=O)CCSc3ccccc32)c1	–	–	–	–	–	–	·
Cc1cccc2sc(NNC(=O)c3cc(-c4cccs4)nc4ccccc34)nc12	–	–	40.4	–	72.1	–	–
CC(=O)Nc1ccc(NC(=O)c2ccc(NC(=O)c3ccccc3)cc2)cc1	–	–	–	·	–	–	·
COc1cccc(CN2CC(C(=O)NCCc3cn4cccnc4n3)CCC2=O)c1 (stereo not given)	–	·	·	–	·	·	·
SMILES	V-ATPase pHluor	Vif imaging	NTR1 agonist	CaV13 ICDI inh	SR-BI DiI inh	SR-BI uptake up	NTR1 ag confirm	others
C[C@@H]1CN([C@H](C)CO)C(=O)c2cc(NS(=O)(=O)c3ccc(F)cc3)ccc2O[C@@H]1CN(C)Cc1ccc(Cl)c(Cl)c1	–	–	–	–	–	–	–
Cc1cccc(C)c1OCc1cc(C(=O)N2CCN(c3ccccc3)CC2C)no1 (stereo not given)	–	–	–	–	–	–	·
COC(=O)C1=C(C)N(Cc2ccc(C(F)(F)F)cc2)C(=NCc2ccc(C(F)(F)F)cc2)NC1c1ccccc1C(F)(F)F (stereo not given)	·	·	·	–	·	·	·
CCCCNc1c(-c2ccc(OC)c(SC(C)CC)c2)nc2ccc(C)cn12 (stereo not given)	–	–	51.0	–	–	–	72.1
CCc1ncc(C)nc1CC	–	–	–	·	–	–	·
COc1ccc(-c2sc3cc(OC)c(OC)cc3c2-c2ccc(O)cc2)cc1	–	–	50.9	–	–	–	–
CNC[C@H]1Oc2ccc(NC(=O)Nc3ccccc3)cc2CC(=O)N([C@H](C)CO)C[C@H]1C	–	–	–	–	–	–	·
CN(C)c1ccc(-n2cccc2/C=C/[N+](=O)[O-])cc1	–	–	63	–	–	–	66
O=C(Nc1ccc(Cl)c(C(F)(F)F)c1)NC1CC2CCCC(C1)N2Cc1ccccc1 (stereo not given)	·	·	43.7	–	·	·	–
COc1cccc(NC(=O)c2cccc(N3C(=O)C4C5C=CC(C5)C4C3=O)c2)c1 (stereo not given)	–	–	–	–	–	–	·
CCOC(=O)c1cccc(C(=O)OCC)n1	–	–	–	–	–	–	·	V-ATPase pH SP=–
c1ccc(N(c2ccccc2)c2nc(N3CCCC3)nc(-n3ccnc3)n2)cc1	–	–	48	–	–	–	–
COC(=O)CN1C(=O)C2(C(C#N)=C(N)Oc3n[nH]c(-c4cccs4)c32)c2ccccc21 (stereo not given)	–	·	53.4	–	–	–	–
COc1cc(-c2csc(N3CCOCC3)n2)cc(OC)c1OC	–	–	–	–	–	–	·
CCOC(=O)CC(=O)CSc1nnc2c(n1)[nH]c1ccccc12	–	–	–	–	–	–	·	V-ATPase pH SP=–
N#CC1=C(c2ccccc2)/C(=C/c2ccccc2)OC1=O	–	–	65.8	–	–	–	87.4
S=C(Nc1ccc(Cl)cc1)c1nc2ccccc2s1	–	–	–	–	–	–	·
Cc1ccccc1NC(=O)N(CCc1nc2ccccc2[nH]1)Cc1ccccc1	12	–	–	·	96	–	·	DiI quench=–;V-ATPase pH SP=–
COc1cc(CNCCc2ccccc2)cc(Cl)c1OCc1ccccc1	–	·	61.2	–	·	·	–
COc1ccc(OCC(=O)Nc2ccc3c(c2)nc(CCN2CCN(c4ccccn4)CC2)n3C)cc1	·	–	·	–	·	·	·
Oc1ccc(Br)cc1/C=N/NC(=S)NCCc1ccccc1	–	–	60.5	–	–	–	–
O=C(COC(=O)/C=C/C(=O)OCC(=O)NC12CC3CC(CC(C3)C1)C2)NC12CC3CC(CC(C3)C1)C2	–	–	85.1	–	–	–	40.2
